Reference: ChEMBL document CHEMBL3108711, “Penicillipyrones A and B, meroterpenoids from a marine-derived Penicillium sp. fungus” (2014)
Activity calls are given as the source filed them. The rule behind the calls is not given here.

Legend:
K562 = test: Cytotoxicity against human K562 cells after 48 hrs by MTT assay; format: functional; details: K562, 48 h, read-out: LC50 (the source's name)
In short: (§1)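 Values reported as LC50 (μM), with doxorubicin as the positive control; the rest of the method follows the cited literature protocol.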

A549 = test: Cytotoxicity against human A549 cells after 48 hrs by MTT assay; format: functional; details: A549, 48 h; in short: as §1
Trichophyton rubrum = test: Antimicrobial activity against Trichophyton rubrum IFO 9185 after 48 to 72 hrs by two-fold broth dilution assay; format: functional
Hepa-1c1c7 [1] = test: Induction of quinone reductase in mouse Hepa-1c1c7 cells after 24 hrs by MTT assay; format: cell-based
In short: (§2)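 QR induction measured in murine Hepa 1c1c7 hepatoma cells. Test concentrations ranged 5−40 μM. Blank control was 0.1% DMSO, and β-NF at 2 μM served as the positive control. Induction is expressed as fold over the blank control.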

Bacillus spizizenii = test: Antimicrobial activity against Bacillus subtilis ATCC 6633 after 24 hrs by two-fold broth dilution assay; format: functional; details: ATCC 6633, 24 h
Hepa-1c1c7 [2] = test: Induction of quinone reductase in mouse Hepa-1c1c7 cells at 40 uM after 24 hrs by MTT assay relative to control; format: cell-based; in short: as §2
Salmonella typhimurium = test: Antimicrobial activity against Salmonella typhimurium ATCC 14028 after 24 hrs by two-fold broth dilution assay; format: functional, Salmonella enterica subsp. enterica serovar Typhimurium; details: Salmonella enterica, ATCC 14028, 24 h
Aspergillus fumigatus = test: Antimicrobial activity against Aspergillus fumigatus HIC 6094 after 48 to 72 hrs by two-fold broth dilution assay; format: functional
Proteus vulgaris = test: Antimicrobial activity against Proteus vulgaris ATCC 3851 after 24 hrs by two-fold broth dilution assay; format: functional; details: ATCC 3851, 24 h
Staphylococcus aureus = test: Antimicrobial activity against Staphylococcus aureus ATCC 6538p after 24 hrs by two-fold broth dilution assay; format: functional
Micrococcus luteus = test: Antimicrobial activity against Micrococcus luteus IFO 12708 after 24 hrs by two-fold broth dilution assay; format: functional; details: IFO 12708, 24 h
Escherichia coli = test: Antimicrobial activity against Escherichia coli ATCC 35270 after 24 hrs by two-fold broth dilution assay; format: functional; details: ATCC 35270, 24 h
[3] = system: Trichophyton mentagrophytes; test: Antimicrobial activity against Trichophyton mentagrophytes IFO 40996 after 48 to 72 hrs by two-fold broth dilution assay; format: functional
Candida albicans = test: Antimicrobial activity against Candida albicans ATCC 10231 after 48 to 72 hrs by two-fold broth dilution assay; format: functional
Hepa-1c1c7 [4] = test: Induction of quinone reductase in mouse Hepa-1c1c7 cells at 2 uM after 24 hrs by MTT assay relative to control; format: cell-based
[5] = read-out: LC50 (the source's name)

| Compound | CC50 (K562) [µM] | CC50 (A549; read-out: LD50 (the source's name)) [µM] | MIC (Trichophyton rubrum) [µg/mL] | Activity (Hepa-1c1c7 [1]) | MIC (Bacillus spizizenii) [µg/mL] | Ratio (Hepa-1c1c7 [2]) | MIC (Salmonella typhimurium) [µg/mL] | MIC (Aspergillus fumigatus) [µg/mL] | MIC (Proteus vulgaris) [µg/mL] | MIC (Staphylococcus aureus) [µg/mL] | MIC (Micrococcus luteus) [µg/mL] | MIC (Escherichia coli) [µg/mL] | MIC [3] [µg/mL] | MIC (Candida albicans) [µg/mL] | CC50 (A549; [5]) [µM] | Activity (Hepa-1c1c7 [2]) | Activity (Hepa-1c1c7 [4]) |
| --- | --- | --- | --- | --- | --- | --- | --- | --- | --- | --- | --- | --- | --- | --- | --- | --- | --- |
| COc1cccc2c1C(=O)c1c(O)c3c(c(O)c1C2=O)C[C@@](O)(C(=O)CO)C[C@@H]3O[C@H]1C[C@H](N)[C@H](O)[C@H](C)O1 [DOXORUBICIN] | 0.99 | 1.2 | – | – | – | – | – | – | – | – | – | – | – | – | – | – | – |
| Cc1cc(=O)c2c(o1)O[C@@]1(C)[C@@H](CC[C@H]3C(C)(C)C(=O)CC[C@@]31C)C2 | 50 | – | > 100 | Dose-dependent effect | > 100 | 1.9 | > 100 | > 100 | > 100 | > 100 | > 100 | > 100 | > 100 | > 100 | 17 | – | – |
| Cc1cc(=O)c2c(o1)O[C@@]1(C)[C@@H](CC[C@H]3C(C)(C)[C@@H](O)CC[C@@]31C)C2 | 28 | – | > 100 | – | > 100 | – | > 100 | > 100 | > 100 | > 100 | > 100 | > 100 | > 100 | > 100 | 15 | inactive | – |
| O=c1cc(-c2ccccc2)oc2ccc3ccccc3c12 | – | – | – | – | – | – | – | – | – | – | – | – | – | – | – | – | Active |
